Calls of active or inactive are those of the source. No cut-off for these calls is given here.

The test system of series [1] is MDA-MB-231. In words: Antimetastatic activity against EGFP tagged human MDA-MB-231 cells expressing CA9 assessed as inhibition of cell migration under normoxic condition after 24 hrs by scratch-wound assay. The series is classed as functional, cell-based. The essentials:
(§1)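 Scratch-wound migration in confluent monolayers of RPMI 1640/10% FCS/2 mM glutamine-grown cells (eGFP-tagged MDA-MB-231, WRO, FTC-133; untagged RT112, HCT116). Incubation 24 h in normoxia or anoxia with DMSO or inhibitor at increasing concentrations (3.3, 10, 33 μM tested). Wound closure imaged by fluorescence. n = 3 per concentration per cell line; mean ± SEM, Student's t test.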

For series [2], the system named is MDA-MB-231. Put plainly: Antimetastatic activity against EGFP tagged human MDA-MB-231 cells expressing CA9 assessed as inhibition of cell migration under anoxic condition after 24 hrs by scratch-wound assay. The series is classed as functional, cell-based. The essentials:
as §1

Another series has as its target Carbonic anhydrase 9 (Homo sapiens, UniProt Q16790). Put plainly: Inhibition of human recombinant transmembrane CA9 preincubated for 15 mins by stopped-flow CO2 hydration method. The essentials:
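Stopped-flow CO₂ hydration with in-house recombinant human CA, CO₂ 1.7−17 mM. Inhibitor diluted in water from 0.1 mM stock down to 0.01 nM, preincubated with enzyme 15 min at room temperature. Initial velocity from ≥6 traces of the first 5−10% of reaction, uncatalyzed rate subtracted.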

Series [3] relates to Mus musculus. Put plainly: Toxicity in nu/nu CBA mouse xenografted with EGFP tagged human MDA-MB-231 cells expressing CA9 assessed as signs of intolerance at 10 mg/kg, ip administered 5 days on 2 days off. The class given is organism-based. Particulars: in vivo. Set-up: dose 10 mg/kg, route intraperitoneal. In a few lines:
(§2)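 Female nu/nu CBA mice, 10−12 weeks old, 8 per group, injected orthotopically into the fourth inguinal nipple with eGFP-MDA-MB-231 cells (5 × 10⁷ cells/mL in 1:1 serum-free RPMI/Matrigel). From 150 mm³ tumors, dosed 10 mg/kg ip daily (saline, 4% DMSO), 5 days on/2 off. Callipers 3×/week; health checked daily; body weight tracked. Culled at 1000 mm³; lung metastasis by ex vivo clonogenic assay.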

For a further series, the system named is RT-112. Put plainly: Antimetastatic activity against CA9 deficient human RT112 cells assessed as inhibition of cell migration under anoxic condition at 33 uM after 24 hrs by scratch-wound assay. The series is classed as functional, cell-based. The essentials:
as §1

For series [4], the system named is HCT-116. Put plainly: Antimetastatic activity against human HCT116 cells xenografted in mouse assessed as inhibition of lung metastasis. The class given is functional.
In series [5] the test system is MDA-MB-231. Put plainly: Antimetastatic activity against EGFP tagged human MDA-MB-231 cells expressing CA9 assessed as inhibition of cell migration under anoxic condition at 33 uM after 24 hrs by scratch-wound assay. The series is classed as functional. As to conditions: MDA-MB-231, 24 h. The essentials: as §1
Series [6] deals with MDA-MB-231. In words: Antimetastatic activity against EGFP tagged human MDA-MB-231 cells expressing CA9 assessed as inhibition of cell migration under anoxic condition at 10 uM after 24 hrs by scratch-wound assay. The series is classed as functional. As to conditions: MDA-MB-231, 24 h. In a few lines: as §1
Series [7] relates to MDA-MB-231. In words: Antimetastatic activity against EGFP tagged human MDA-MB-231 cells expressing CA9 xenografted in nu/nu CBA mouse tumor assessed as reduction in metastasic burden in lungs at 10 mg/kg, ip, administered 5 days on 2 days off measured on day 10 by clonogenic assay. The class given is functional, organism-based. More on the design: dose 10 mg/kg. In a few lines:
as §2
In general terms: A xenograft is tissue or cells of one species grown in another, often human tumour cells in immunodeficient mice.

Series [8] deals with MDA-MB-231. In words: Antitumor activity against EGFP tagged human MDA-MB-231 cells expressing CA9 xenografted in nu/nu CBA mouse assessed as tumor growth inhibition at 10 mg/kg, ip administered 5 days on 2 days off. The class given is functional, organism-based. More on the design: dose 10 mg/kg. In a few lines: as §2
Series [9] has as its system MDA-MB-231. Put plainly: Cytotoxicity against EGFP tagged human MDA-MB-231 cells expressing CA9 at 100 uM. The class given is functional, cell-based.
The subject of series [10] is MDA-MB-231. Put plainly: Antimetastatic activity against EGFP tagged human MDA-MB-231 cells expressing CA9 assessed as inhibition of cell spreading under normoxic condition at 33 uM after 60 mins by phalloidin staining. The class given is functional, cell-based.
For series [11], the system named is Mus musculus. Put plainly: Toxicity in nu/nu CBA mouse xenografted with EGFP tagged human MDA-MB-231 cells expressing CA9 assessed as change in body weight at 10 mg/kg, ip administered 5 days on 2 days off. The class given is organism-based. Particulars: in vivo. Set-up: dose 10 mg/kg, route intraperitoneal. In a few lines: as §2
In the next series the test system is FTC-133. Put plainly: Antimetastatic activity against EGFP tagged human FTC-133 cells expressing CA9 assessed as inhibition of cell migration under anoxic condition at 33 uM after 24 hrs by scratch-wound assay. The class given is functional, cell-based. The essentials: as §1
Series [12] concerns MDA-MB-231. In words: Antimetastatic activity against EGFP tagged human MDA-MB-231 cells expressing CA9 assessed as inhibition of cell migration under anoxic condition at 3.3 uM after 24 hrs by scratch-wound assay. The series is classed as functional. As to conditions: MDA-MB-231, 24 h. The essentials: as §1
Series [13] concerns MDA-MB-231. Put plainly: Antimetastatic activity against EGFP tagged human MDA-MB-231 cells expressing CA9 assessed as inhibition of cell spreading under anoxic condition at 33 uM after 60 mins by phalloidin staining. The series is classed as functional, cell-based.
The test system of series [14] is HCT-116. Put plainly: Antimetastatic activity against human HCT116 cells assessed as stimulation of cell migration under anoxic condition at 33 uM after 24 hrs by scratch-wound assay. The series is classed as functional. In a few lines:
as §1

A short description of series [15]: Antimetastatic activity against EGFP tagged human WRO cells expressing CA9 assessed as inhibition of cell migration under anoxic condition at 100 uM after 24 hrs by scratch-wound assay. The series is classed as functional.

By inhibition is commonly meant the percentage by which the read-out fell short of the control. Consider `NS(=O)(=O)Oc1ccc(NC(=O)Nc2ccc(F)cc2)cc1`, for which the inhibition result in the series on MDA-MB-231 [1] and in the series with MDA-MB-231 [2] was “Active” in each case.

With `NS(=O)(=O)Oc1ccc(NC(=O)Nc2ccc(Cl)cc2)cc1`, the inhibition result in the series with MDA-MB-231 [1] and in the series on MDA-MB-231 [2] was “Active” throughout.

Turning to `NS(=O)(=O)Oc1ccc(NC(=O)Nc2ccc([N+](=O)[O-])cc2)cc1`, the inhibition entry in the series on MDA-MB-231 [1] and in the series with MDA-MB-231 [2] was “Active” each time.

One may read the Ki as a measure of affinity in units of concentration, obtained from inhibition or displacement. On to `NS(=O)(=O)Oc1ccc(-[n+]2c(-c3ccccc3)cc(-c3ccccc3)cc2-c2ccccc2)cc1`, for which the inhibition entry in the series on MDA-MB-231 [2] is “inactive”. Further, the inhibition constant Ki at Carbonic anhydrase 9 amounted to 14 nM.

For `Cc1cc(C)cc(NC(=O)Nc2ccc(OS(N)(=O)=O)cc2)c1`, the Activity result in the series on Mus musculus [3] is recorded as “Non-toxic”; in the series with Mus musculus [11], “Non-toxic”; in the series on HCT-116 [14] it was 44%. Also, the inhibition result in the series on RT-112, with HCT-116 [4] and in the series on MDA-MB-231 [10] was “inactive” each time. Besides, the inhibition at 33 µM in the series with MDA-MB-231 [5] came out at 50%. Moreover, in the series with MDA-MB-231 [6], the inhibition at 10 µM worked out at 21%. Moreover, the outcome in the series on MDA-MB-231 [7] and in the series on MDA-MB-231 [9] was Active. In addition, the “growth inhibition (GI)” value in the series on MDA-MB-231 [8] was “inactive”. In addition, the inhibition entry in the series on FTC-133 and in the series on MDA-MB-231 [13] was “Active” in each case. The inhibition at 3.3 µM in the series on MDA-MB-231 [12] was determined as 5%. Moreover, in series [15], the inhibition at 100 µM turned out to be 41%.

Turning to `COc1ccc(NC(=O)Nc2ccc(OS(N)(=O)=O)cc2)cc1`, in the series on MDA-MB-231 [2], the inhibition result is “inactive”.

In the case of `NS(=O)(=O)Oc1ccc(NC(=S)Nc2ccc(-c3c4ccc(=O)cc-4oc4cc(O)ccc34)c(C(=O)O)c2)cc1`, the inhibition result with MDA-MB-231 [2] was “inactive”.

Turning to `CN(C)c1ccc(NC(=O)Nc2ccc(OS(N)(=O)=O)cc2)cc1`, the inhibition entry in the series with MDA-MB-231 [2] was “inactive”. Besides, at Carbonic anhydrase 9, the Ki is 9 nM.

For the molecule `NS(=O)(=O)Oc1ccc(NC(=O)Nc2c(F)c(F)c(F)c(F)c2F)cc1`, in the series on MDA-MB-231 [5], the inhibition at 33 µM stood at 32%.

As for `NS(=O)(=O)Oc1ccc(NC(=O)Nc2ccc(Oc3ccccc3)cc2)cc1`, the inhibition at 33 µM in the series on MDA-MB-231 [5] was determined as 49%.

The values above are taken from ChEMBL document CHEMBL2146379, “Antimetastatic effect of sulfamate carbonic anhydrase IX inhibitors in breast carcinoma xenografts” (J Med Chem, 2012).
